Measurements as given in ChEMBL document CHEMBL4043093, “2-Oxo-3, 4-dihydropyrimido[4, 5-d]pyrimidinyl derivatives as new irreversible pan fibroblast growth factor receptor (FGFR) inhibitors” (Eur J Med Chem, 2017).

How the values were obtained:
[1] = molecular target: Fibroblast growth factor receptor 4 (Homo sapiens, UniProt P22455); assay: Inhibition of human recombinant His-tagged FGFR4 cytoplasmic domain ([…] residues) expressed in baculovirus using Tyr-4 peptide after 1 hr by FRET-based Z'-Lyte assay
[2] = test system: Tyrosine-protein kinase ABL1 (Homo sapiens), P00519 [F317I]; assay: Inhibition of human phosphorylated ABL1 F317I mutant (S229 to K512 residues) expressed in HEK293 cells assessed as residual activity at 1000 nM after 30 mins by Kinomescan method relative to control; assay type: cell-based
Procedure, shortened: (§1)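 Single-point screen at a fixed 1 µM, run within a 456-kinase DiscoveRx KINOMEscan panel. Each kinase's read-out is Percent Control, i.e. signal relative to a control without compound. Hits were scored by a Percent Control < 35 cut-off, and an S(35) selectivity score was calculated across the non-mutant kinases.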

[3] = molecular target: Bone morphogenetic protein receptor type-2 (Homo sapiens) (UniProt Q13873); assay: Inhibition of wild-type human partial length BMPR2 (R179 to Q526 residues) expressed in HEK293 cells assessed as residual activity at 1000 nM after 30 mins by Kinomescan method relative to control; assay type: cell-based
[4] = test system: Serine/threonine-protein kinase B-raf (Homo sapiens), P15056 [V600E]; assay: Inhibition of human partial length BRAF V600E mutant (S429 to E741 residues) expressed in HEK293 cells assessed as residual activity at 1000 nM after 30 mins by Kinomescan method relative to control; assay type: cell-based
Sequence of Serine/threonine-protein kinase B-raf (Homo sapiens), P15056 [V600E] (P15056 whole entry V600E, the tested form may be a part): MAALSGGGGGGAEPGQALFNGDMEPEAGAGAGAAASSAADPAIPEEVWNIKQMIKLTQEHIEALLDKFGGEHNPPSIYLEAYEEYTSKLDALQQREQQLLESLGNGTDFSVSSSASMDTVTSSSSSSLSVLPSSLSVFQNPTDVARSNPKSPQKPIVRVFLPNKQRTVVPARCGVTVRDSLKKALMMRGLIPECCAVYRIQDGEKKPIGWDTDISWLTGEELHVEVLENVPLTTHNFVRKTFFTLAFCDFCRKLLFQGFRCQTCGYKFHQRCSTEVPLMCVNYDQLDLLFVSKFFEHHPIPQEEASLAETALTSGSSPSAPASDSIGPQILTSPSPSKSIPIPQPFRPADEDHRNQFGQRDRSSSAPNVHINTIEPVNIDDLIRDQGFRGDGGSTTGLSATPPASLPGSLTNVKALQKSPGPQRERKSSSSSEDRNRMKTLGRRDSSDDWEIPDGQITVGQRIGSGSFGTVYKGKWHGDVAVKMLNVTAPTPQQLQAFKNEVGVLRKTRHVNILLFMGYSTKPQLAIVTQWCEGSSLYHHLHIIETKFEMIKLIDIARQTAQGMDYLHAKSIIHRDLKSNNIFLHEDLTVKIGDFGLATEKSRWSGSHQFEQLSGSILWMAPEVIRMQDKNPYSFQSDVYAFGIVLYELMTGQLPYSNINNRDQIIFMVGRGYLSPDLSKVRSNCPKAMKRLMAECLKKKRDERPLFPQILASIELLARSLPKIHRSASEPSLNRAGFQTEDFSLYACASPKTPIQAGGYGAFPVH
Procedure, shortened: (§2)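 KINOMEscan binding panel of 456 kinases, with the test compound at a single concentration of 1 µM. Read-out is Percent Control.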

[5] = test system: Epidermal growth factor receptor (Homo sapiens), P00533 [T790M]; assay: Inhibition of human partial length EGFR T790M mutant (R669 to G1022 residues) expressed in HEK293 cells assessed as residual activity at 1000 nM after 30 mins by Kinomescan method relative to control; assay type: cell-based; procedure, shortened: as §2
[6] = molecular target: Ephrin type-B receptor 6 (Homo sapiens) (UniProt O15197); assay: Inhibition of wild-type human partial length EPHB6 (Q634 to P948 residues) expressed in HEK293 cells assessed as residual activity at 1000 nM after 30 mins by Kinomescan method relative to control; assay type: cell-based
[7] = molecular target: Serine/threonine-protein kinase/endoribonuclease IRE1 (Homo sapiens) (UniProt O75460); assay: Inhibition of wild-type human partial length ERN1 (S551 to E852 residues) expressed in HEK293 cells assessed as residual activity at 1000 nM after 30 mins by Kinomescan method relative to control; assay type: cell-based
Sequence of Serine/threonine-protein kinase/endoribonuclease IRE1 (Homo sapiens) (O75460 19-977 limits assumed): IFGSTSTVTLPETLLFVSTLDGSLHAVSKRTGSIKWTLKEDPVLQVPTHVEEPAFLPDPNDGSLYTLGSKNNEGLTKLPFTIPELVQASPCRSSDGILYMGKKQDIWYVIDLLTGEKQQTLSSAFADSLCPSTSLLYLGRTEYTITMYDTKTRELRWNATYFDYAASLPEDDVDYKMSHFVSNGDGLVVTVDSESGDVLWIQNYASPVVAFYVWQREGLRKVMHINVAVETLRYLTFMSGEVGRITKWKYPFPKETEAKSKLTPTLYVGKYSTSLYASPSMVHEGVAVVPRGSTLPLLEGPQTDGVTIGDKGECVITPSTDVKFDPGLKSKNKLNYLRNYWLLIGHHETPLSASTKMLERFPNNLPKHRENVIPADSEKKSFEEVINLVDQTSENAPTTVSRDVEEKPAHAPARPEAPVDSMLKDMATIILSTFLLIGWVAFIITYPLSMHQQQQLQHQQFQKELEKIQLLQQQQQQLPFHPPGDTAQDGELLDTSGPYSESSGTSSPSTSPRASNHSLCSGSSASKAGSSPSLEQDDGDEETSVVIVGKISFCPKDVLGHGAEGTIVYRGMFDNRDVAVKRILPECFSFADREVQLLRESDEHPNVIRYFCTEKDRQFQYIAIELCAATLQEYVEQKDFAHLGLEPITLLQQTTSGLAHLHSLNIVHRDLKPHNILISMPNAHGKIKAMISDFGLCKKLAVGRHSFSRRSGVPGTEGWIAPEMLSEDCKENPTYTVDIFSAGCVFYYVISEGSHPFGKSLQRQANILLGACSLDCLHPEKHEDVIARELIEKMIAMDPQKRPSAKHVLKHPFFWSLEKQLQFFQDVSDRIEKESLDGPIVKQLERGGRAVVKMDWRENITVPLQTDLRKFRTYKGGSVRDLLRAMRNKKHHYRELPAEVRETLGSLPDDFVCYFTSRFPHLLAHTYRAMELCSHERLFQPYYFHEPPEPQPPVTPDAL

[8] = molecular target: Tyrosine-protein kinase Fes/Fps (Homo sapiens) (UniProt P07332); assay: Inhibition of wild-type human partial length FES (I527 to R822 residues) expressed in Escherichia coli BL21 assessed as residual activity at 1000 nM after 30 mins by Kinomescan method relative to control
[9] = molecular target: Hormonally up-regulated neu tumor-associated kinase (Homo sapiens) (UniProt P57058); assay: Inhibition of wild-type human partial length HUNK (A31 to K354 residues) expressed in Escherichia coli BL21 assessed as residual activity at 1000 nM after 30 mins by Kinomescan method relative to control
[10] = molecular target: Mast/stem cell growth factor receptor Kit (Homo sapiens) (UniProt P10721); assay: Inhibition of wild-type human partial length autoinhibited KIT (Y545 to D952 residues) expressed in HEK293 cells assessed as residual activity at 1000 nM after 30 mins by Kinomescan method relative to control; assay type: cell-based
Sequence of Mast/stem cell growth factor receptor Kit (Homo sapiens) (P10721 whole entry, the tested form may be a part): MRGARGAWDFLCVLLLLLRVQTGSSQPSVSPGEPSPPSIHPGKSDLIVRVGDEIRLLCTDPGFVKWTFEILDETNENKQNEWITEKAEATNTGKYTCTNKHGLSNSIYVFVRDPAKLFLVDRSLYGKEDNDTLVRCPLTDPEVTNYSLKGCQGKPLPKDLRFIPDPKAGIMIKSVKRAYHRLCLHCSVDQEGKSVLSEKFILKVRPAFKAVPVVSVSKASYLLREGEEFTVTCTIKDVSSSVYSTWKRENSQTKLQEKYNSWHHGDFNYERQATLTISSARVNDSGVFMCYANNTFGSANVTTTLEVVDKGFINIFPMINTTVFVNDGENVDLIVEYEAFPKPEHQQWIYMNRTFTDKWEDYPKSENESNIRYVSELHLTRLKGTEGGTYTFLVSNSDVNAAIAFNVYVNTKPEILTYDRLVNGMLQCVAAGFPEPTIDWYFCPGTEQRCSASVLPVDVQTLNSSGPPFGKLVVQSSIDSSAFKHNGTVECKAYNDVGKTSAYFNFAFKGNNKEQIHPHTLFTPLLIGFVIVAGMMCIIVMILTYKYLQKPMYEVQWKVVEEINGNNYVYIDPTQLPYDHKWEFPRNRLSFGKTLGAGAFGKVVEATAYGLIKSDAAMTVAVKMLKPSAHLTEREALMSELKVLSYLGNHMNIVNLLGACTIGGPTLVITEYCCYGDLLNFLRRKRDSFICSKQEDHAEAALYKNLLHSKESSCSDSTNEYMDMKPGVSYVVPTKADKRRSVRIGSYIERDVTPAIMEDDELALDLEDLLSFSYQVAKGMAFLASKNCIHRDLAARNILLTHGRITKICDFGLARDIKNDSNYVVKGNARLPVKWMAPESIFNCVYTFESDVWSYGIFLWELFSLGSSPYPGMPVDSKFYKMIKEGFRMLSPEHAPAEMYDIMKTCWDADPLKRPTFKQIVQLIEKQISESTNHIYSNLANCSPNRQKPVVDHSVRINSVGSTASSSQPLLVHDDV

[11] = molecular target: Tyrosine-protein kinase Mer (Homo sapiens) (UniProt Q12866); assay: Inhibition of wild-type human partial length MERTK (R557 to L884 residues) expressed in Escherichia coli BL21 assessed as residual activity at 1000 nM after 30 mins by Kinomescan method relative to control
Sequence of Tyrosine-protein kinase Mer (Homo sapiens) (Q12866 whole entry, the tested form may be a part): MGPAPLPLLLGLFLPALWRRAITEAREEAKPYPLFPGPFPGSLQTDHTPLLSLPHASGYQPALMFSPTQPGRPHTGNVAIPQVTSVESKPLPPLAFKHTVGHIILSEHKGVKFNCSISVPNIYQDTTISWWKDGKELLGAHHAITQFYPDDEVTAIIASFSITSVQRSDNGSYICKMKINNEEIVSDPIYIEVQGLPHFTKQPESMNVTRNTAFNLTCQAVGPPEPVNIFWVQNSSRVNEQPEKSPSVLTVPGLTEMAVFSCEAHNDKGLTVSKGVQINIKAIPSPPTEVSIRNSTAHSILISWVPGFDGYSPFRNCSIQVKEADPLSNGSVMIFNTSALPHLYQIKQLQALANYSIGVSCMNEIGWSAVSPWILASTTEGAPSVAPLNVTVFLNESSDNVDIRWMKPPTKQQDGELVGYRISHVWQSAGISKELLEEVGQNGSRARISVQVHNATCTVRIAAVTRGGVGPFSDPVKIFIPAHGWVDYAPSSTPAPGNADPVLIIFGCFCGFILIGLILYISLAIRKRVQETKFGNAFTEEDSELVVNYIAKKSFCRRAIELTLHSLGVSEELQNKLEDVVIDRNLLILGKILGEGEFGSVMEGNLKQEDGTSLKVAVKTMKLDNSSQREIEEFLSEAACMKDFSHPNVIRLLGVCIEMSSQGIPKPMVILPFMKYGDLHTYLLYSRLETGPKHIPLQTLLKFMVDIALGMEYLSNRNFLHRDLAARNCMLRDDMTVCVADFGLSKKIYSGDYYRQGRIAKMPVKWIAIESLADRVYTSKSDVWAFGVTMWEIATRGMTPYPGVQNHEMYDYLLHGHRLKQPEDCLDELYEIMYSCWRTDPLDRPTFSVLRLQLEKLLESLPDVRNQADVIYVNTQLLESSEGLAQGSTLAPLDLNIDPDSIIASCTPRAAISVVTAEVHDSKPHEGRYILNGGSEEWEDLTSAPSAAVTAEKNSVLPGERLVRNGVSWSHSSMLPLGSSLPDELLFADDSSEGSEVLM

[12] = molecular target: Myosin light chain kinase 2, skeletal/cardiac muscle (Homo sapiens) (UniProt Q9H1R3); assay: Inhibition of wild-type human partial length MYLK2 (D258 to K570 residues) expressed in Escherichia coli BL21 assessed as residual activity at 1000 nM after 30 mins by Kinomescan method relative to control
[13] = molecular target: Mitogen-activated protein kinase kinase kinase 14 (Homo sapiens) (UniProt Q99558); assay: Inhibition of wild-type human partial length NIK (L318 to P947 residues) expressed in HEK293 cells assessed as residual activity at 1000 nM after 30 mins by Kinomescan method relative to control; assay type: cell-based
[14] = test system: Plasmodium falciparum; assay: Inhibition of wild-type Plasmodium falciparum full length CDPK1 (M1 to S524 residues) expressed in HEK293 cells assessed as residual activity at 1000 nM after 30 mins by Kinomescan method relative to control; assay type: cell-based; procedure, shortened: as §1
[15] = molecular target: Cyclin-dependent kinase 15 (Homo sapiens) (UniProt Q96Q40); assay: Inhibition of wild-type human full length PFTAIRE2 (M1 to W384 residues) expressed in Escherichia coli BL21 assessed as residual activity at 1000 nM after 30 mins by Kinomescan method relative to control
Procedure, shortened: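 Single-concentration screen at 1 µM across a 456-kinase KINOMEscan panel. The read-out is Percent Control for each kinase.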

[16] = molecular target: Serine/threonine-protein kinase pim-3 (Homo sapiens) (UniProt Q86V86); assay: Inhibition of wild-type human partial length PIM3 (G16 to A317 residues) expressed in Escherichia coli BL21 assessed as residual activity at 1000 nM after 30 mins by Kinomescan method relative to control
[17] = molecular target: Serine/threonine-protein kinase D3 (Homo sapiens) (UniProt O94806); assay: Inhibition of wild-type human partial length PRKD3 (S543 to E863 residues) expressed in Escherichia coli BL21 assessed as residual activity at 1000 nM after 30 mins by Kinomescan method relative to control
[18] = molecular target: cGMP-dependent protein kinase 2 (Homo sapiens) (UniProt Q13237); assay: Inhibition of wild-type human partial length PRKG2 (S422 to F762 residues) expressed in HEK293 cells assessed as residual activity at 1000 nM after 30 mins by Kinomescan method relative to control; assay type: cell-based
[19] = molecular target: Serine/threonine-protein kinase SIK1 (Homo sapiens) (UniProt P57059); assay: Inhibition of wild-type human partial length SIK (M1 to Y304 residues) expressed in Escherichia coli BL21 assessed as residual activity at 1000 nM after 30 mins by Kinomescan method relative to control
Sequence of Serine/threonine-protein kinase SIK1 (Homo sapiens) (P57059 whole entry, the tested form may be a part): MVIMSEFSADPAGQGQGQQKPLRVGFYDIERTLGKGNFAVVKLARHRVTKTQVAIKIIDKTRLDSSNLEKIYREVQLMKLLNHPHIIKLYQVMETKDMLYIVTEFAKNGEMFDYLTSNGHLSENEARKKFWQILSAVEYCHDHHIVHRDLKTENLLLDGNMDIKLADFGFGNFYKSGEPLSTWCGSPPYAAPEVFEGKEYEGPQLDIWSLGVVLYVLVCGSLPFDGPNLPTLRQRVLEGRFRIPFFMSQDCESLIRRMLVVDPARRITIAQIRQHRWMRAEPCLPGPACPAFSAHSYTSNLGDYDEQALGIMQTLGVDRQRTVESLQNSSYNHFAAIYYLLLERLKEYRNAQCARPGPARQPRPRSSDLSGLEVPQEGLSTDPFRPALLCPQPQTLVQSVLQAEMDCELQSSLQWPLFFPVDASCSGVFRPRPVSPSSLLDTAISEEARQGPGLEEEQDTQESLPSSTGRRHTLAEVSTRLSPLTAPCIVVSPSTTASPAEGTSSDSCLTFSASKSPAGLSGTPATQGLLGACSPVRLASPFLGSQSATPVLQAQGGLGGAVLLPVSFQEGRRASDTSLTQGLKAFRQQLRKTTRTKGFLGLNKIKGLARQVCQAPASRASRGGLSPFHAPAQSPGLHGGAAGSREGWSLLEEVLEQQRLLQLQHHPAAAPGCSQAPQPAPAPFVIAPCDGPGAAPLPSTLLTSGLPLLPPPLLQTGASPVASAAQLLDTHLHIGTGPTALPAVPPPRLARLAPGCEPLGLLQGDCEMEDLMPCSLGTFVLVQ

[20] = molecular target: Serine/threonine-protein kinase 36 (Homo sapiens) (UniProt Q9NRP7); assay: Inhibition of wild-type human partial length STK36 (M1 to T271 residues) expressed in Escherichia coli BL21 assessed as residual activity at 1000 nM after 30 mins by Kinomescan method relative to control
[21] = molecular target: Serine/threonine-protein kinase VRK2 (Homo sapiens) (UniProt Q86Y07); assay: Inhibition of wild-type human partial length VRK2 (M1 to T336 residues) expressed in HEK293 cells assessed as residual activity at 1000 nM after 30 mins by Kinomescan method relative to control; assay type: cell-based
Sequence of Serine/threonine-protein kinase VRK2 (Homo sapiens) (Q86Y07 whole entry, the tested form may be a part): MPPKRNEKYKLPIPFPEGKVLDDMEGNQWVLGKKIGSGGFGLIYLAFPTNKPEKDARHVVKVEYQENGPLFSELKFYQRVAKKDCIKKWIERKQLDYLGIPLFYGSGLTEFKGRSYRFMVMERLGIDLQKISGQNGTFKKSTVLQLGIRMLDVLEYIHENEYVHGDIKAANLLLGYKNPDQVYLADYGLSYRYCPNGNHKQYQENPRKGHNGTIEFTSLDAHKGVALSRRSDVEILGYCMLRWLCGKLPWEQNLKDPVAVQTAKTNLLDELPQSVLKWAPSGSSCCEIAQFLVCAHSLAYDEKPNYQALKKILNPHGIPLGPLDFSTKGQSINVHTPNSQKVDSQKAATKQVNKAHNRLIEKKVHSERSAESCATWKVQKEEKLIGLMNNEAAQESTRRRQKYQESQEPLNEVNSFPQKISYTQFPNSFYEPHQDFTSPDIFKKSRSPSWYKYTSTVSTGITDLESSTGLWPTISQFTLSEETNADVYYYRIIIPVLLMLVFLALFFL

With `COc1cc(OC)c(Cl)c(N2Cc3cnc(Nc4ccc(F)cc4)nc3N(C3CCN(C(=O)/C=C/CN(C)C)CC3)C2=O)c1Cl` the IC50 [1] was 78.1 nM, the Activity [2] was 99% and the Activity [3] was 96%. The Activity [4] was 83%, the Activity [5] was 94% and the Activity [6] was 67%. For the same molecule, the Activity [7] was 100%, the Activity [8] was 40% and the Activity [9] was 100%. It also gave an Activity [10] of 90%, an Activity [11] of 85% and an Activity [12] of 82%. For the same molecule, the Activity [13] was 93%, the Activity [14] was 100% and the Activity [15] was 100%. The Activity [16] was 100%, the Activity [17] was 100% and the Activity [18] was 100%. It also gave an Activity [19] of 19%, an Activity [20] of 100% and an Activity [21] of 100%.
